How the values were obtained:
Set-up in all cases: scale not given: the % may be the effect or the level left
[1] = Antioxidant activity assessed as reduction in generation of hydroxyl radicals at 100 ug/mL measured as malondialdehyde formation by spectrophotometry relative to control; assay type: functional
[2] = Antioxidant activity assessed as reduction in generation of superoxide radicals at 100 ug/mL measured as formazone formation by spectrophotometry relative to control; assay type: functional
Method in brief: (§1)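 Superoxide was generated enzymatically with xanthine ([…]), xanthine oxidase (0.04 U) and nitroblue tetrazolium (320 μM) in 100 mM phosphate buffer, pH 8.2, with or without compound. Incubated 30 min at 37 °C, then stopped with glacial acetic acid. Formazone was quantified spectrophotometrically (nmol/min). Mean ± SD of six; Student's t-test.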

[3] = Antioxidant activity assessed as reduction in lipid peroxidation in microsomes at 100 ug/mL measured as malondialdehyde formation by spectrophotometry relative to control; assay type: functional; settings: Microsome
Rattus norvegicus [4] = assay: Antidyslipidemic activity against triton-induced inhibition of post heparin lipolytic activity in Charles Foster rat hyperlipidemia model assessed as formation of free fatty acid per mL of plasma at 100 mg/kg, po after 18 hrs relative to control; assay type: functional
Method in brief: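 Triton WR-1339 rat model (400 mg/Kg ip; compound 100 mg/Kg po in gum acacia, given with triton; six rats per group). Post-heparin lipolytic activity was measured in plasma collected at 18 h. Expressed as nmol free fatty acid formed/h/mL plasma; mean ± SD.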

Rattus norvegicus [5] = assay: Decrease in triton-induced increase in protein level in Charles Foster rat hyperlipidemia model at 100 mg/kg, po after 18 hrs relative to control; assay type: functional
[6] = Antioxidant activity assessed as reduction in generation of superoxide radicals at 200 ug/mL measured as formazone formation by spectrophotometry relative to control; assay type: functional; method in brief: as §1
Rattus norvegicus [7] = assay: Antidyslipidemic activity against triton-induced hyperlipidemia in Charles Foster rat assessed as reduction in triglyceride level at 100 mg/kg, po after 18 hrs relative to control; assay type: functional
Method in brief: (§2)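 Adult male Charles Foster rats (200 […] 225 g), six per group. Triton WR-1339 at 400 mg/Kg ip induced hyperlipidemia. Test compound was given at 100 mg/Kg po, suspended in 0.2% w/v gum acacia in water, at the same time as triton; vehicle controls were included. After 18 h, retro-orbital blood was taken into EDTA and plasma obtained (2500 g, 4 °C, 10 min). Plasma was diluted 1:3 in saline and TC, PL and Tg measured by standard methods. Reported as mean […] SD; Student's t-test.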

Rattus norvegicus [8] = assay: Antidyslipidemic activity against triton-induced hyperlipidemia in Charles Foster rat assessed as reduction in total cholesterol level at 100 mg/kg, po after 18 hrs relative to control; assay type: functional; method in brief: as §2
[9] = Antioxidant activity assessed as reduction in lipid peroxidation in microsomes at 200 ug/mL measured as malondialdehyde formation by spectrophotometry relative to control; assay type: functional; settings: Microsome
Rattus norvegicus [10] = assay: Antidyslipidemic activity against triton-induced hyperlipidemia in Charles Foster rat assessed as reduction in phospholipid level at 100 mg/kg, po after 18 hrs relative to control; assay type: functional; method in brief: as §2
[11] = Antioxidant activity assessed as reduction in generation of hydroxyl radicals at 200 ug/mL measured as malondialdehyde formation by spectrophotometry relative to control; assay type: functional
[12] = Antioxidant activity assessed as reduction in lipid peroxidation in microsomes at 200 ug/mL measured as malondialdehyde formation by spectrophotometry relative to control; settings: Microsome

Row | SMILES | Activity [1] [%] | Activity [2] [%] | Activity [3] [%] | Activity (Rattus norvegicus [4]) [%] | Activity (Rattus norvegicus [5]) [%] | Activity [6] [%] | Activity (Rattus norvegicus [7]) [%] | Activity (Rattus norvegicus [8]) [%] | Activity [9] [%] | Activity (Rattus norvegicus [10]) [%] | Activity [11] [%] | Activity [12] [%]
1 | OC[C@@H](O)[C@@H](O)[C@H](O)[C@H](O)CO | 45 |  |  |  |  |  |  |  |  |  |  | 
2 | Oc1ncnc2[nH]ncc12 |  | 77 |  |  |  |  |  |  |  |  |  | 
3 | CC(=O)OC[C@H]1O[C@@H](NC(=S)N/N=C/c2ccc(Cl)cc2)[C@H](OC(C)=O)[C@@H](OC(C)=O)[C@@H]1OC(C)=O | 13 | 16 | 23 | 12 | 22 | 25 | 10 | 14 | 33 | 6 | 19 | 
4 | COc1ccc(/C(C)=N/NC(=S)N[C@@H]2O[C@H](COC(C)=O)[C@@H](OC(C)=O)[C@H](OC(C)=O)[C@H]2OC(C)=O)cc1OC | 15 | 9 | 22 | 25 | 24 | 24 | 22 | 19 | 35 | 23 | 27 | 
5 | COc1ccc(NNC(=S)N[C@@H]2O[C@H](COC(C)=O)[C@@H](OC(C)=O)[C@H](OC(C)=O)[C@H]2OC(C)=O)cc1 | 15 | 21 | 28 | 7 | 18 | 37 | 10 | 18 | 32 | 12 | 23 | 
6 | CC(=O)OC[C@H]1O[C@@H](NC(=S)N/N=C/c2ccncc2)[C@H](OC(C)=O)[C@@H](OC(C)=O)[C@@H]1OC(C)=O | 11 | 14 | 22 | 8 | 11 | 25 | 8 | 11 | 33 | 11 | 23 | 
7 | Cc1ccc(C)c(OCCCC(C)(C)C(=O)O)c1 [GEMFIBROZIL] |  |  |  | 34 | 33 |  | 37 | 38 |  | 39 |  | 
8 | CC(=O)OC[C@H]1O[C@@H](NC(=S)NNc2ccc(F)cc2F)[C@H](OC(C)=O)[C@@H](OC(C)=O)[C@@H]1OC(C)=O | 20 | 16 | 24 | 23 | 20 | 27 | 25 | 24 | 31 | 25 | 35 | 
9 | CC(=O)OC[C@H]1O[C@@H](NC(=S)N/N=C/c2ccc([N+](=O)[O-])cc2)[C@H](OC(C)=O)[C@@H](OC(C)=O)[C@@H]1OC(C)=O | 17 | 13 | 18 | 13 | 22 | 23 | 11 | 19 | 31 | 14 | 23 | 
10 | CC(=O)OC[C@H]1O[C@@H](NC(=S)N/N=C(\C)c2cccc([N+](=O)[O-])c2)[C@H](OC(C)=O)[C@@H](OC(C)=O)[C@@H]1OC(C)=O | 24 | 17 | 20 | 10 | 19 | 33 | 18 | 23 | 30 | 19 | 35 | 
11 | CC(=O)OC[C@H]1O[C@@H](NC(=S)NNc2ccccc2)[C@H](OC(C)=O)[C@@H](OC(C)=O)[C@@H]1OC(C)=O | 25 | 19 | 23 | 8 | 16 | 32 | 9 | 11 | 39 | 10 | 42 | 
12 | CC(=O)OC[C@H]1O[C@@H](NC(=S)N/N=C/c2cccnc2)[C@H](OC(C)=O)[C@@H](OC(C)=O)[C@@H]1OC(C)=O | 13 | 16 | 18 | 9 | 14 | 28 | 10 | 15 | 26 | 14 | 26 | 
13 | COc1ccc(/C=N/NC(=S)N[C@@H]2O[C@H](COC(C)=O)[C@@H](OC(C)=O)[C@H](OC(C)=O)[C@H]2OC(C)=O)cc1 | 20 | 25 | 26 | 8 | 15 | 33 | 10 | 17 | 35 | 15 | 34 | 
14 | CC(=O)OC[C@H]1O[C@@H](NC(=S)NNc2ccc(F)cc2)[C@H](OC(C)=O)[C@@H](OC(C)=O)[C@@H]1OC(C)=O | 22 | 15 | 22 | 14 | 18 | 29 | 9 | 13 | 34 | 14 | 36 | 
15 | CC(=O)OC[C@H]1O[C@@H](NC(=S)N/N=C(\C)c2ccc(Br)cc2)[C@H](OC(C)=O)[C@@H](OC(C)=O)[C@@H]1OC(C)=O | 14 | 21 | 16 | 16 | 26 | 33 | 25 | 22 | 29 | 26 | 24 | 
16 | CC(=O)OC[C@H]1O[C@@H](NC(=S)N/N=C/c2ccc([N+](=O)[O-])s2)[C@H](OC(C)=O)[C@@H](OC(C)=O)[C@@H]1OC(C)=O | 20 | 20 | 11 | 14 | 19 | 34 | 14 | 13 | 23 | 16 | 37 | 
17 | CC(=O)OC[C@H]1O[C@@H](NC(=S)NNc2ccc([N+](=O)[O-])cc2[N+](=O)[O-])[C@H](OC(C)=O)[C@@H](OC(C)=O)[C@@H]1OC(C)=O | 18 | 22 | 23 | 17 | 13 | 28 | 8 | 13 | 36 | 10 | 26 | 
18 | CC(=O)OC[C@H]1O[C@@H](NC(=S)N/N=C(\C)c2cc(C)ccc2C)[C@H](OC(C)=O)[C@@H](OC(C)=O)[C@@H]1OC(C)=O | 16 | 20 | 16 | 10 | 12 | 30 | 17 | 18 | 26 | 18 | 29 | 
19 | CC(=O)OC[C@H]1O[C@@H](NC(=S)N/N=C(\C)c2cccc(N)c2)[C@H](OC(C)=O)[C@@H](OC(C)=O)[C@@H]1OC(C)=O | 20 | 23 | 19 | 9 | 20 | 38 | 13 | 16 | 35 | 15 | 38 | 
20 | Cc1c(C)c2c(c(C)c1O)CC[C@@](C)(CCC[C@H](C)CCC[C@H](C)CCCC(C)C)O2 |  |  |  |  |  |  |  |  |  |  |  | 53

— ChEMBL document CHEMBL1154533, “Syntheses and evaluation of glucosyl aryl thiosemicarbazide and glucosyl thiosemicarbazone derivatives as antioxidant and anti-dyslipidemic agents” (2009)
